Results on eight compounds are retold here after ChEMBL document CHEMBL1155309, “Synthesis of 3,6-disubstituted 7H-1,2,4-triazolo[3,4-b]-1,3,4-thiadiazines as novel analgesic/anti-inflammatory compounds” (Eur J Med Chem, 2009).

The test system of data set [1] is Mus musculus. The experiment in a line: Antiinflammatory activity in BALB/c mouse assessed as inhibition of carrageenan-induced paw edema at 200 mg/kg, po after 270 mins. Particulars: 4.5 h. The format is functional. In outline: (§1)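 Oral dosing in 0.5% CMC/water suspension, vehicle for controls. 1 h later, carrageenan (0.5 mg/25 µl saline) injected subplantar into right hind paw, 25 µl saline into left. Right–left footpad thickness measured by dial callipers every 90 min for 6 h. % inhibition = [(n − n′)/n]×100 versus control. Groups of 3 (100 mg/kg screen) or 4–5 mice.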
On the technique in general: Carrageenan injected into the paw causes an acute inflammation.

Data set [2] has as its system Mus musculus. In words: Analgesic activity in BALB/c mouse assessed as decrease in acetic acid-induced writhing at 100 mg/kg, po administered 1 hr prior to acetic acid challenge by Koster's test. In kind it is functional. In outline:
(§2)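 Test samples suspended in distilled water/0.5% CMC given orally; vehicle to controls. 1 h later, 3% (w/v) acetic acid i.p. (0.1 ml/10 g). Starting 5 min after injection, writhings counted for 10 min. Result expressed as % change from writhing controls. Groups of 4 mice (preliminary 100 mg/kg) or 4–5 mice (50/200 mg/kg). Two-tailed Student's t test.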
(An intraperitoneal irritant provokes the stretching counted in writhing tests.)

Data set [3] has as its system Mus musculus. In words: Analgesic activity in BALB/c mouse assessed as decrease in acetic acid-induced writhing at 50 mg/kg, po administered 1 hr prior to acetic acid challenge by Koster's test. In kind it is functional. In outline: as §2
The test system of data set [4] is Mus musculus. In words: Antiinflammatory activity in BALB/c mouse assessed as inhibition of carrageenan-induced paw edema at 200 mg/kg, po after 90 mins. Particulars: 1.5 h. The format is functional. In outline:
as §1

Data set [5] deals with Mus musculus. The experiment in a line: Analgesic activity in BALB/c mouse assessed as decrease in acetic acid-induced writhing at 200 mg/kg, po administered 1 hr prior to acetic acid challenge by Koster's test. In kind it is functional. In outline:
as §2

Data set [6] has as its system Mus musculus. In words: Antiinflammatory activity in BALB/c mouse assessed as inhibition of carrageenan-induced paw edema at 200 mg/kg, po after 360 mins. In kind it is functional. Particulars: 6 h. The essentials: as §1
For data set [7], the system named is Mus musculus. In words: Antioxidant activity in BALB/c mouse assessed as TBARS level per gram of wet weight of tissue at 200 mg/kg, po. In kind it is functional. Also on record: unit: nmol/g. In outline:
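Mice dosed orally at 200 mg/kg were killed under ether 8 h after the writhing test and stomachs removed. Tissue extract supernatant obtained by centrifugation (1000×g 10 min, then 2000×g 30 min, 4 °C). Heated with TBA in boiling water for 60 min, TCA added, absorbance read at 532 nm against blank tissue. Calibrated with 1,1,3,3-tetraethoxypropane; reported as nmol TBARS/g wet tissue.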

For data set [8], the system named is Mus musculus. In words: Acute toxicity in BALB/c mouse assessed as diarrhea and depression at 50 to 200 mg/kg, po after 72 hrs. In kind it is organism-based. Also on record: dose 50-200 mg/kg, route oral. To be noted: in vivo.
In data set [9] the test system is Mus musculus. The experiment in a line: Gastrointestinal toxicity in BALB/c mouse assessed as acute ulcerogenic risk at 200 mg/kg, po. The format is organism-based. To be noted: in vivo. Details: dose 200 mg/kg, route oral. In outline: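 Mice, fasted overnight with free water, received 200 mg/kg orally as a suspension in distilled water with 0.5% carboxymethyl cellulose, in groups of 4–5. They were first used in the acetic acid writhing test. Eight hours after that test they were killed under deep ether anaesthesia, and their stomachs were removed and scored for ulcers. Acetylsalicylic acid 200 mg/kg was the reference.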

Data set [10] concerns Mus musculus. The experiment in a line: Antiinflammatory activity in BALB/c mouse assessed as inhibition of carrageenan-induced paw edema at 200 mg/kg, po after 270 mins. To be noted: 4.5 h.
The subject of data set [11] is Mus musculus. In words: Antiinflammatory activity in BALB/c mouse assessed as inhibition of carrageenan-induced paw edema at 100 mg/kg, po after 360 mins. Particulars: 6 h. The format is functional. The essentials: as §1
Data set [12] concerns Mus musculus. In words: Antiinflammatory activity in BALB/c mouse assessed as inhibition of carrageenan-induced paw edema at 50 mg/kg, po after 90 mins. To be noted: 1.5 h. The format is functional. In outline:
as §1

Data set [13] has as its system Mus musculus. The experiment in a line: Antiinflammatory activity in BALB/c mouse assessed as inhibition of carrageenan-induced paw edema at 100 mg/kg, po after 270 mins. The format is functional. Particulars: 4.5 h. In outline:
as §1

For data set [14], the system named is Mus musculus. The experiment in a line: Antiinflammatory activity in BALB/c mouse assessed as inhibition of carrageenan-induced paw edema at 100 mg/kg, po after 180 mins. The format is functional. Particulars: 3 h. The essentials:
as §1

In data set [15] the test system is Mus musculus. The experiment in a line: Antiinflammatory activity in BALB/c mouse assessed as inhibition of carrageenan-induced paw edema at 100 mg/kg, po after 90 mins. Particulars: 1.5 h. The format is functional. In outline: as §1
Data set [16] relates to Mus musculus. In words: Antiinflammatory activity in BALB/c mouse assessed as inhibition of carrageenan-induced paw edema at 50 mg/kg, po after 360 mins. In kind it is functional. Particulars: 6 h. The essentials:
as §1

The test system of data set [17] is Mus musculus. The experiment in a line: Antiinflammatory activity in BALB/c mouse assessed as inhibition of carrageenan-induced paw edema at 100 mg/kg, po after 180 mins. To be noted: 3 h.

Turning to `COc1cc(CCc2n[nH]c(=S)n2N)cc(OC)c1OC`, the inhibition in vivo at 200 mg/kg in the data set on Mus musculus [1] was found to be 20.4%; in the data set on Mus musculus [4] it was 39.3%; in the data set with Mus musculus [5] it was 54.2%; with Mus musculus [6], 41.7%. Also, in the data set with Mus musculus [2], the inhibition in vivo at 100 mg/kg stood at 52.4%. Moreover, the inhibition in vivo at 50 mg/kg in the data set on Mus musculus [3] turned out to be 23.1%. In addition, the results for the Activity in the data set with Mus musculus [7] and in the data set with Mus musculus [8] were 104.3 nmol and “Non-toxic”, respectively.

As for `COc1ccc(Cc2nnc3n2N=C(c2ccc(Cl)cc2)CS3)cc1`, the inhibition in vivo at 100 mg/kg in the data set on Mus musculus [2] came out at 33%. For the same compound, in the data set on Mus musculus [3], the inhibition in vivo at 50 mg/kg was determined as 9.9%. Besides, the inhibition in vivo at 200 mg/kg came to 39% with Mus musculus [5], 38.9% in the data set on Mus musculus [6] and 25% with Mus musculus [10]. The Activity entry is listed as “Non-toxic” in the data set with Mus musculus [9], 97.9 nmol with Mus musculus [7] and “Non-toxic” with Mus musculus [8].

For `COc1cc(CCc2nnc3n2N=C(c2ccc(F)cc2)CS3)cc(OC)c1OC`, the inhibition in vivo at 100 mg/kg with Mus musculus [2] came out at 43.1%; with Mus musculus [11] it was 38.9%; in the data set with Mus musculus [13], 57.9%; in the data set with Mus musculus [14], 21.4%; in the data set on Mus musculus [15], 40.7%. In addition, the inhibition in vivo at 50 mg/kg in the data set with Mus musculus [3] amounted to 35.2%; in the data set on Mus musculus [12], 34.5%. Also, the inhibition in vivo at 200 mg/kg with Mus musculus [5] worked out at 56.1%; in the data set on Mus musculus [6], 23%; in the data set with Mus musculus [10] it was 46.4%. The Activity in the data set with Mus musculus [7] is 105.1 nmol; in the data set on Mus musculus [8], “Non-toxic”.

On to `COc1cc(Cc2n[nH]c(=S)n2N)cc(OC)c1OC`, for which the inhibition in vivo at 200 mg/kg in the data set on Mus musculus [1] is 49.2%; in the data set with Mus musculus [5] it was 61%; in the data set on Mus musculus [6], 21.2%. The inhibition in vivo at 100 mg/kg came to 85.8% with Mus musculus [2] and 30% in the data set with Mus musculus [14]. Further, the values for the inhibition in vivo at 50 mg/kg in the data set on Mus musculus [3], in the data set on Mus musculus [12] and in the data set on Mus musculus [16] were 21.6%, 32.3% and 24.9%, respectively. The figures for the Activity in the data set with Mus musculus [7] and in the data set with Mus musculus [8] were 96.2 nmol and “Non-toxic”, respectively.

Consider `COc1cc(Cc2nnc3n2N=C(c2ccccc2)CS3)cc(OC)c1OC`, for which the inhibition in vivo at 100 mg/kg in the data set on Mus musculus [2] was determined as 53%; in the data set with Mus musculus [13], 23.6%; with Mus musculus [17], 34.9%; with Mus musculus [15], 24%. Further, the inhibition in vivo at 50 mg/kg in the data set on Mus musculus [3] was 32.4%. For the same compound, the inhibition in vivo at 200 mg/kg was 58.4% with Mus musculus [5], 33.3% in the data set with Mus musculus [6] and 32.2% with Mus musculus [10]. Besides, the Activity result in the data set on Mus musculus [9] is given as “Non-toxic”; in the data set with Mus musculus [7] it was 92.2 nmol; in the data set with Mus musculus [8], “Non-toxic”.

Consider `COc1cc(CCc2nnc3n2N=C(c2ccc(Cl)cc2)CS3)cc(OC)c1OC`, for which the inhibition in vivo at 100 mg/kg with Mus musculus [2] came out at 50.2%; in the data set on Mus musculus [13] it was 34.3%; with Mus musculus [17], 36.9%; with Mus musculus [15] it was 29.3%. Moreover, the inhibition in vivo at 50 mg/kg in the data set with Mus musculus [3] came to 28.5%. The inhibition in vivo at 200 mg/kg in the data set on Mus musculus [5] was 54.8%; with Mus musculus [6], 25%; with Mus musculus [10], 39.1%. Further, the Activity in the data set on Mus musculus [7] is given as 101.9 nmol; with Mus musculus [8], “Non-toxic”.

Take `COc1ccc(CCc2nnc3n2N=C(c2ccc(Cl)cc2)CS3)cc1`: the figures for the inhibition in vivo at 200 mg/kg with Mus musculus [1], in the data set with Mus musculus [5] and in the data set on Mus musculus [6] were 20.4%, 62.4% and 50%, respectively. Besides, the inhibition in vivo at 100 mg/kg was found to be 71.5% in the data set on Mus musculus [2] and 29.4% in the data set with Mus musculus [17]. Besides, the inhibition in vivo at 50 mg/kg in the data set with Mus musculus [3] is 20.2%. Also, the Activity in the data set on Mus musculus [7] is 108.4 nmol; with Mus musculus [8], “Non-toxic”.

On to `COc1ccc(Cc2n[nH]c(=S)n2N)cc1`, for which the inhibition in vivo at 100 mg/kg in the data set on Mus musculus [2] was 30.2%. Also, the inhibition in vivo at 50 mg/kg with Mus musculus [3] is 23.4%. Further, the inhibition in vivo at 200 mg/kg in the data set on Mus musculus [5] came out at 46.7%; in the data set on Mus musculus [6], 33.3%; with Mus musculus [10], 32.2%. In addition, the figures for the Activity result in the data set on Mus musculus [9], in the data set with Mus musculus [7] and in the data set with Mus musculus [8] were “Non-toxic”, 93 nmol and “Non-toxic”, respectively.

As a reminder, the inhibition in vivo is the drop in the measured response relative to a control, in per cent.
